This is one part of a sample in which hits are shown more often than they occur.
Jurkat NFkB inh = inhibitors of induced NF-kB luciferase reporter, primary screen, TCR NF-kB activation inhibitor project, cell-based, luminescence, uHTS | actives 0.53% (n = 330,000) | AID 435003, 2010 | inhibition, % at 4 µM | Jurkat, PMA/ionomycin-induced NF-kB luciferase reporter; in the data active = inhibition above about 50%
XBP1 UPR activ = activators of adaptive XBP1 UPR arm, primary screen, cell-based, CHO-XBP1 luciferase reporter, luminescence, uHTS; IRE1-XBP1 UPR activation; percent of tunicamycin response, DMSO as zero; activation, % at 20 µM; actives 0.33% (n = 330,000); AID 463104, 2010;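 active = versus positive control, 20 µM dose yields 30% or more activation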;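 also: 100% = tunicamycin at 10 µg/mL and 0% = DMSO only wells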
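Test system: CHO-XBP1 luciferase reporter cells | Buffer or medium: Serum-containing F12 medium, 10% FBS | Schedule: 6 h compound exposure at 37 °C, 5% CO2 | Detection: Steady-Glo luciferase glow luminescence, 10 min after reagent addition | Read-out basis: Activation, % of tunicamycin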
697 NFkB inh = inhibitors of PMA/ionomycin-induced NF-kB reporter, 697 cells, primary screen, B-cell NF-kB inhibitor project, cell-based, luminescence, uHTS | 697 B-cell NF-kB luciferase reporter, 16 h | inhibition, % at 4 µM | actives 0.33% (n = 330,000) | AID 435022, 2010; in the data active = inhibition above about 35%
CHOP inhibitor = inhibitors of CHOP promoter induction, primary screen, cell-based, unfolded protein response, luciferase reporter; CHO-K1 CHOP-promoter luciferase, tunicamycin-induced, 15-18 h; inhibition, % at 10 µM; actives 3.8% (n = 220,000);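 active = compounds that reduced the stress-induced luciferase reporter signal by more than about 70% of percent inhibition, limit read from the data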;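 also: 0% = tunicamycin plus vehicle and 100% = wells without tunicamycin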
CHOP UPR activ = activators of apoptotic CHOP UPR arm, primary screen, cell-based, CHO-CHOP luciferase reporter, luminescence, uHTS | AID 449763, 2010 | actives 0.34% (n = 330,000) | activation, % at 10 µM | UPR activation; percent of tunicamycin response over DMSO baseline;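 active = at 10 µM dose, activation of 40% or more, normalized to positive control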;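 also: 100% = tunicamycin at 10 µg/mL and 0% = DMSO alone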
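measured by = luciferase luminescence | assay system = CHO-CHOP cells, stable luciferase reporter of PERK-eIF2a-CHOP signalling | amount = 500 reporter cells seeded per well | timing = 6 h compound exposure at 37 °C after overnight seeding | controls = positive tunicamycin 10 µg/mL, negative DMSO alone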
CHOP inh conf = retest of CHOP induction inhibitors, confirmation, cell-based; inhibition, % at 10 µM; actives 45% (n = 2,100); CHO-CHOP promoter luciferase reporter, tunicamycin-induced, luminescence; shares compounds with CHOP inhibitor; AID 504437, 2011;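 active = mean of three repeat readings of reporter signal inhibition above a set limit, cut at about 70% in these data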;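 also: 0% = tunicamycin plus vehicle and 100% = wells lacking tunicamycin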
Jurkat NFkB conf = PMA/ionomycin-induced NF-kB reporter inhibitors, Jurkat retest, confirmation, T-cell NF-kB inhibitor project, cell-based, luminescence, single concentration | Jurkat NF-kB luciferase, 16 h | inhibition, % at 4 µM | AID 435020, 2010 | actives 27% (n = 2,700) | shares compounds with Jurkat NFkB inh;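 active = inhibition reaching about 45% at 4 µM in either replicate, limit read from the data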;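 also: plate controls were PMA/ionomycin stimulated DMSO wells for no effect and unstimulated DMSO wells for full effect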
Active calls of the source: *.

`CNC(=O)C(=O)NCC1OCCN1S(=O)(=O)c1ccc(OC)c(OC)c1` (centres undefined) gave Jurkat NFkB inh 10.4, XBP1 UPR activ -3.7, 697 NFkB inh 23.1 and CHOP UPR activ 2.0.
For CCCC(=O)N1CCN(c2ccc(NC(=O)c3cc4ccccc4o3)cc2Cl)CC1 the results were Jurkat NFkB inh 40.4, XBP1 UPR activ -8.5, 697 NFkB inh -60.0, CHOP UPR activ -6.1 and CHOP inh conf 109.2*.
Screening C/C(=N/NC(=O)CNC(=O)c1ccccn1)c1ccccc1 returned Jurkat NFkB inh -1.8, XBP1 UPR activ 1.9, 697 NFkB inh 10.5, CHOP inhibitor 6.3 and CHOP UPR activ -0.4.
CN(Cc1ccccc1)S(=O)(=O)c1ccc(Cl)c(C(=O)OCC(=O)NC2CCS(=O)(=O)C2)c1 (centres undefined) was read as Jurkat NFkB inh -14.8, XBP1 UPR activ 1.0, 697 NFkB inh 12.7 and CHOP UPR activ 0.4.
For N#CC(c1ccccc1)N(CCCCl)C(=O)c1ccccc1 (centres undefined) the results were Jurkat NFkB inh -2.5, XBP1 UPR activ 2.3, 697 NFkB inh 15.5, CHOP inhibitor -10.2 and CHOP UPR activ -1.1.
CCCCCCC(=O)N/N=C/c1ccc(Br)cc1 was read as Jurkat NFkB inh -6.9, XBP1 UPR activ -0.6, 697 NFkB inh 7.6, CHOP inhibitor 93.0* and CHOP UPR activ 2.4.
Cc1nnc(SCC(=O)NC2CCCCC2)[nH]c1=O was read as Jurkat NFkB inh 8.3, XBP1 UPR activ -2.5, 697 NFkB inh 22.9 and CHOP UPR activ 0.4.
Screening CCCC(=O)Nc1ccc2oc(-c3ccncc3)nc2c1 returned Jurkat NFkB inh -30.2, XBP1 UPR activ 2.6, 697 NFkB inh -7.0, CHOP inhibitor -21.8 and CHOP UPR activ 1.1.
Screening CC1Oc2ccccc2N(Cc2ccc(F)cc2)C1=O (centres undefined) returned Jurkat NFkB inh -3.4, XBP1 UPR activ 0.0, 697 NFkB inh 2.9 and CHOP UPR activ 1.6.
For CC1CN(S(=O)(=O)c2cccc(C(=O)OC/C(O)=C(\C#N)c3nc4ccccc4[nH]3)c2)CC(C)O1 (centres undefined) the results were Jurkat NFkB inh -2.7, XBP1 UPR activ -0.6, 697 NFkB inh 2.4, CHOP inhibitor 105.8*, CHOP UPR activ 1.5 and CHOP inh conf 29.0.
`O=Nc1c(O)n(Cc2ccc(Cl)c(Cl)c2)c2ccccc12` gave Jurkat NFkB inh 1.9, XBP1 UPR activ 1.6, 697 NFkB inh -19.4, CHOP inhibitor 106.6*, CHOP UPR activ -1.5 and CHOP inh conf 3.5.
For CC1=CC(C)[C@@H]2COC(c3ccc(O)cc3)[C@H]1C2C (some centres undefined) the results were Jurkat NFkB inh -3.9, XBP1 UPR activ 0.6, 697 NFkB inh 20.3 and CHOP UPR activ -1.6.
`O=C(COCC(=O)Nc1cccc(C(F)(F)F)c1)Nc1cccc(C(F)(F)F)c1` gave Jurkat NFkB inh 3.8, XBP1 UPR activ -0.7, 697 NFkB inh -2.8, CHOP inhibitor 103.0*, CHOP UPR activ -2.3 and CHOP inh conf 115.9*.
`CCOC(=O)N1CCN(C(=O)c2ccc3c(=O)n(CCC4=CCCCC4)c(=S)[nH]c3c2)CC1` gave Jurkat NFkB inh 19.8, XBP1 UPR activ -1.6, 697 NFkB inh -18.4, CHOP inhibitor 33.4 and CHOP UPR activ -3.6.
`CC1=C/C(=N\OS(=O)(=O)c2ccccc2)C(C)=CC1=O` gave Jurkat NFkB inh 50.6*, XBP1 UPR activ -6.5, 697 NFkB inh -13.2, CHOP inhibitor 111.4*, CHOP UPR activ -10.8, CHOP inh conf 128.1* and Jurkat NFkB conf 27.6.
COc1ccccc1NC(=O)c1c(Nc2ccccc2F)sc(C(=O)Nc2cccc(Cl)c2)c1N was read as Jurkat NFkB inh -9.4, XBP1 UPR activ 3.1, 697 NFkB inh 11.3, CHOP inhibitor 108.3*, CHOP UPR activ 4.8 and CHOP inh conf 62.6.
For O=C(Cn1cnc2ccccc2c1=O)Nc1nnc(C2CC2)s1 the results were Jurkat NFkB inh 4.5, XBP1 UPR activ -1.6, 697 NFkB inh -9.4, CHOP inhibitor 5.5 and CHOP UPR activ 0.8.
For O=C(N/N=C/c1cc(Br)cc([N+](=O)[O-])c1O)c1ccc(NC(=O)c2ccc(F)cc2)cc1 the results were Jurkat NFkB inh -13.4, XBP1 UPR activ -0.7, 697 NFkB inh 12.1 and CHOP UPR activ 0.5.
Screening Nc1nc(Nc2ccccc2F)nc(NCc2ccco2)c1[N+](=O)[O-] returned Jurkat NFkB inh -32.4, XBP1 UPR activ 11.3, 697 NFkB inh -70.6, CHOP inhibitor 19.7 and CHOP UPR activ 2.0.
For COc1ccc(/C=C/C(=O)NC(=S)NNC(=O)c2cccnc2)cc1 the results were Jurkat NFkB inh -0.2, XBP1 UPR activ -2.5, 697 NFkB inh -17.4, CHOP inhibitor 97.6*, CHOP UPR activ 0.3 and CHOP inh conf 77.0*.
For COC(=O)C1C(=O)c2c([nH]c(C(=O)OC3CCCC3C)c2C)CC1C (centres undefined) the results were Jurkat NFkB inh -180.2, XBP1 UPR activ 3.4, 697 NFkB inh -161.2, CHOP inhibitor 49.7, CHOP UPR activ 3.2 and Jurkat NFkB conf -112.0.
For CCC(C(=O)Nc1nnc(-c2ccco2)s1)c1ccccc1 (centres undefined) the results were Jurkat NFkB inh -14.6, XBP1 UPR activ 1.7, 697 NFkB inh -18.5, CHOP inhibitor 74.7* and CHOP UPR activ 1.3.
Screening O=C(CC1S/C(=N/N=C/c2cccs2)NC1=O)Nc1ccc(Cl)c(Cl)c1 (centres undefined) returned Jurkat NFkB inh -5.3, XBP1 UPR activ -0.3, 697 NFkB inh -1.6, CHOP inhibitor 104.0*, CHOP UPR activ 2.6 and CHOP inh conf 56.7.
For CS(=O)(=O)Nc1ccc(C(=O)Nc2cccc([N+](=O)[O-])c2)cc1 the results were Jurkat NFkB inh -18.0, XBP1 UPR activ -2.6, 697 NFkB inh -11.7, CHOP inhibitor 9.8 and CHOP UPR activ 1.1.
Cc1cccc(/C=C2/S/C(=N/N=C3\CC4CCC3(C)C4(C)C)NC2=O)c1 (centres undefined) was read as Jurkat NFkB inh -14.7, XBP1 UPR activ 1.3, 697 NFkB inh -18.0, CHOP inhibitor 104.7*, CHOP UPR activ -1.7 and CHOP inh conf 105.9*.
Cc1ccc(C2=NN3C(C2)c2ccccc2OC32C(=O)Nc3ccccc32)cc1 (centres undefined) was read as Jurkat NFkB inh -167.2, XBP1 UPR activ 1.3, 697 NFkB inh -196.5, CHOP inhibitor -14.1, CHOP UPR activ 9.8 and Jurkat NFkB conf -100.5.
O=C(CSc1nnc(SCc2cccc3ccccc23)s1)N/N=C/c1c[nH]c2ccccc12 was read as Jurkat NFkB inh -12.7, XBP1 UPR activ 2.6, 697 NFkB inh -31.2, CHOP inhibitor 105.1*, CHOP UPR activ 0.0 and CHOP inh conf 34.0.
CS(=O)(=O)N(Cc1ccc(C(=O)Nc2ccccc2Sc2ccccc2)cc1)c1ccccc1 was read as Jurkat NFkB inh -2.6, XBP1 UPR activ -2.2, 697 NFkB inh 21.4, CHOP inhibitor 76.6* and CHOP UPR activ -1.9.

Compound activity deposited in PubChem BioAssay by several laboratories.
